Screens deposited in PubChem BioAssay by Sanford-Burnham Center for Chemical Genomics.
hIAP activ: increases human intestinal alkaline phosphatase activity; actives 0.16% (n = 330,000); purified human IAP, CDP-Star luminescence, 30 min; hits give high values; 1 = vehicle-only enzyme, 0 = enzyme-free background; P09923; activation factor at 10 µM; AID 2524;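 active = activation factor of the enzyme at least 2-fold when tested at 20 µM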
Target sequence (P09923 whole entry, looked up): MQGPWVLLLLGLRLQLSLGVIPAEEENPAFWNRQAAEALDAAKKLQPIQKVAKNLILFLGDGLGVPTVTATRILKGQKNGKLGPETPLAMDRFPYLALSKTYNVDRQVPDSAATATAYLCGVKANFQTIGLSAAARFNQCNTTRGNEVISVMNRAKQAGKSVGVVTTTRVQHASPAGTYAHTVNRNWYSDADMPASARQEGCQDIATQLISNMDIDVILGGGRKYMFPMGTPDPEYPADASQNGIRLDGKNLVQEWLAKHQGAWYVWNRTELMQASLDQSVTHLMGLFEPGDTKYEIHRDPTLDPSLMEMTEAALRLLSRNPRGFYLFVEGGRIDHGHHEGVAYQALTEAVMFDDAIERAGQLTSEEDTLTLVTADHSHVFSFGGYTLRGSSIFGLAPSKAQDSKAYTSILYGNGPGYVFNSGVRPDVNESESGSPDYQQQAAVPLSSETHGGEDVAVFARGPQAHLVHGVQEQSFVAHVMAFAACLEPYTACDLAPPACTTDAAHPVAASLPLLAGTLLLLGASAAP
mIAP activ: increases mouse intestinal alkaline phosphatase activity | activation factor at 10 µM | muIAP, CDP-Star luminescence, 30 min; hits give high values; 1 = vehicle-only enzyme signal, 0 = enzyme-free wells | actives 0.24% (n = 330,000) | AID 2805;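 active = activation factor of at least 2 at 20 µM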
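also added = chemiluminescent substrate CDP-Star | test system = mouse IAP enzyme | signal = chemiluminescence readout | compound = DMSO-dissolved test compounds | incubation = 30 min at room temperature | benchmarks = DMSO wells, no-enzyme wells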
bIAP inh: intestinal alkaline phosphatase (bovine) inhibition | purified bovine IAP, CDP-star luminescence, 30 min | inhibition, % at 20 µM | 190,000 tested, under 10 active;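 active = over 50% inhibition of intestinal alkaline phosphatase at 20 µM in the single-dose screen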
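Assay system – bovine IAP enzyme · Quantity – bovine IAP at 1/65,000,000 final dilution · Detection – CDP-star luminescence signal · Times – 30 min reaction at room temperature · Also added – CDP-star substrate at 30 µM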
bIAP act: intestinal alkaline phosphatase (bovine) activation | purified bovine IAP, CDP-star luminescence, 30 min; hits give high values; fold of DMSO-control signal, blank-subtracted | activation factor at 20 µM | actives 0.17% (n = 200,000);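 active = activation factor of 2 or more at 20 µM, a signal rise over negative controls twice the positive control's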
hIAP inh: blocks human intestinal alkaline phosphatase; P09923; purified IAP, CDP-Star luminescence, 30 min; inhibition, % at 10 µM; actives 0.12% (n = 330,000);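 active = inhibition reaching a set limit with compound at 10 µM in the primary screen, cut at about 35% in these data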;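 note: plate controls were DMSO wells with enzyme for no effect and no-enzyme buffer wells for full effect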
mIAP block: mouse IAP inhibition; inhibition, % at 10 µM; purified mouse IAP, CDP-Star luminescence, 30 min; actives 0.2% (n = 330,000);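 active = inhibition of at least 40% at 10 µM in the primary screen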;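 note: plate controls were DMSO with enzyme for no effect and no enzyme wells for full effect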
mIAP inh conf: mouse IAP inhibition confirmation | purified mouse IAP, CDP-Star luminescence, 30 min | actives 4.7% (n = 11,000) | inhibition, % at 10 µM | shares compounds with mIAP block;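 active = inhibition of at least 40% at 10 µM in either of the two replicates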;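 note: plate controls were DMSO wells with enzyme for no effect and buffer wells lacking enzyme for full effect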
Starred values were filed as active, the others as inactive; i = inactive; x = no result shown. Only some compounds are listed: those with a hit (about 0.79% of all), similar ones and a draw of the others.

SMILES	hIAP activ	mIAP activ	bIAP inh	bIAP act	hIAP inh	mIAP block	mIAP inh conf
O=C(CSc1ccc2ccccc2n1)NCc1ccc2c(c1)OCO2	0.93	1.1	11	0.9	7	-5	x
FC(F)(F)c1cccc(NC(=S)NNC(=S)Nc2ccc(Cl)cc2)c1	0.94	0.88	x	x	6	12	x
Cc1ccc(S(=O)(=O)/N=C2/NC(=O)/C(=C\c3ccco3)S2)cc1	0.92	0.6	2	1	8	40*	43*
CC1(C)OC(=O)C(=Cc2ccc(-c3ccc(S(N)(=O)=O)cc3)o2)C(=O)O1	0.99	0.36	-16	1.2	1	64*	79*
Cc1ccccc1NC(=S)NC(NC(=O)c1ccccc1C)C(Cl)(Cl)Cl (stereo not drawn)	1.3	2*	4	1	-31	-105	-107
Cc1ccc(NC(=O)CSCC(=O)Nc2cc(C(F)(F)F)ccc2N2CCOCC2)cc1	1	1.1	x	x	-2	-12	x
O=C(NNC(=S)NC(=O)c1cccs1)c1ccc(O)cc1	1.6	0.41	x	x	-62	60*	64*
O=C(CN1C(=O)/C(=C\c2ccco2)SC1=S)Nc1ccc(O)cc1C(=O)O	1.1	0.3	x	x	-10	70*	81*
FC(F)(F)c1cccc(CNC(=S)Nc2ccccc2)c1	1.1	1.3	26	0.7	-8	-34	x
CS(=O)(=O)N(Cc1ccc(C(=O)NC2CCCCC2O)cc1)c1ccccc1 (stereo not drawn)	1	1.1	3	1	-4	-5	x
CCCCOc1ccc(NC2=NC3(CCCCC3)N=C(N)N2)cc1	0.98	4.8*	-365	4.6*	2	-376	-453
COc1ccc(Oc2nc(-c3cccnc3)nc3ccccc23)cc1	0.91	0.96	x	x	10	4	x
Cc1onc(-c2ccccc2)c1CNC(=O)Nc1ccc(C(F)(F)F)cc1	1.2	4.1*	x	x	-23	-306	-99
COCCCNC(=O)CC(NS(=O)(=O)c1ccc(Cl)cc1)c1ccc(OC)cc1 (stereo not drawn)	0.93	1.2	32	0.7	7	-19	x
O=C(COC(=O)COc1ccccc1)Nc1ncc([N+](=O)[O-])s1	1.3	0.37	x	x	-28	63*	69*
O=C(N/N=C/c1ccc(O)cc1)c1cc(C2CC2)[nH]n1	0.93	1.1	x	x	7	-7	x
Cc1cccc(NC(=O)[C@H](Cc2ccccc2)NC(=O)OCc2ccccc2)c1	0.95	1.6	0	1	5	-57	x
O=C(Nc1ccc(F)cc1F)c1cc(-c2ccco2)nc2ccccc12	0.92	0.86	x	x	8	14	x
Cc1cccc(NC(=S)NC2CC3CCCC(C2)N3CC(C)C)c1 (stereo not drawn)	0.93	2.5*	1	1	7	-154	-145
CC(=O)OCC(=O)c1c[nH]c2ccccc12	0.89	0.97	-8	1.1	12	2	x
C#CCOCCOCCOCCNc1nc(N2CCN(C(=O)CCCCCCCCCCNC(=O)[C@H]([C@@H](C)CC)n3cc(CCCCN=C(N)N)nn3)CC2)nc(N2CCN(C(=O)CCCCCCCCCCNC(=O)[C@H](CCCN=C(N)N)n3cc(C[C@@H](C)CC)nn3)CC2)n1	1.5	4.4*	x	x	-49	-343	i
Cc1cc(=O)[nH]c(N/N=C/c2ccc(O)c(O)c2)n1	1.3	0.57	x	x	-26	43*	45*
O=C(Nc1ccccc1)Nc1csc2ccccc12	1	3.2*	x	x	-4	-223	-108
O=C(Nc1cccc(C(F)(F)F)c1)NC1CCCCC1	1.4	2.5*	12	0.9	-36	-150	-110
Cc1ccc(/C=C/C2=Cc3c(sc(NC(=O)CSc4n[nH]c(N)n4)c3C#N)C(C)(C)C2)o1	1.2	0.53	12	0.9	-16	47*	51*
SMILES	hIAP activ	mIAP activ	bIAP inh	bIAP act	hIAP inh	mIAP block	mIAP inh conf
C#CCOCCOCCOCCNc1nc(N2CCN(C(=O)CCCCCCCCCCNC(=O)[C@@H](CCSC)n3cc(CCO)nn3)CC2)nc(N2CCN(C(=O)CCCCCCCCCCNC(=O)[C@H]([C@@H](C)CC)n3cc(CCCCCN)nn3)CC2)n1	0.97	3.5*	x	x	3	-250	i
CN(CC(=O)Nc1ccc(Cl)c(C(F)(F)F)c1)C(=O)CNC(=O)C1CCCCC1	1.1	1	x	x	-13	0	x
O=C(COC(=O)COc1ccc(Cl)cc1)NC1CCS(=O)(=O)C1 (stereo not drawn)	0.91	0.92	x	x	9	8	x
COc1ccc(C2=NOC(Cn3nc(-c4ccccc4)cc3C(=O)NCc3cccc(Br)c3)C2)cc1 (stereo not drawn)	1.1	3.8*	x	x	-10	-276	-112
O=S(=O)(c1ccc(NC(=S)N/N=C/c2ccc(O)c(O)c2)cc1)N1CCOCC1	0.66	0.29	x	x	34	70*	76*
O=C(NCc1ccco1)c1cc2c(s1)CSC2	0.95	0.55	-6	1.1	5	45*	45*
NS(=O)(=O)c1cc(C(=O)NC2CCSc3ccccc32)ccc1Cl (stereo not drawn)	0.91	0.28	x	x	9	72*	84*
Cc1ccc(CNC(=O)c2cc(-c3ccccc3)nn2Cc2cc(C)no2)cc1	1	2.2*	x	x	0	-122	-126
O=C(CN1C(=O)/C(=C/c2ccco2)SC1=S)Nc1ccc(O)c(C(=O)O)c1	1.2	0.25	x	x	-23	75*	76*
Cc1cccc(Oc2ncc(-c3ccc(Cl)cc3)cn2)c1C	1.1	0.87	20	0.8	-9	13	x
